The test system of one data set is Trypanosoma cruzi. The data set can be described thus: Antitrypanosomal activity against Trypanosoma cruzi Tulahuen 2 epimastigotes after 5 days. The following applies: Tulahuen 2, 120 h. Format: functional, organism-based. The procedure, abridged: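 T. cruzi Tulahuen 2 epimastigotes were grown axenically at 28 °C in BHI-tryptose with 5% FCS. Stationary-phase (5-day) cells were inoculated at 1 × 10⁶ cells/mL, with DMSO ≤0.4% final. Cultures ran 5 days with or without compound, first as a 25 µM screen and then at increasing concentrations. IC50 is the concentration halving this ratio.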

A further data set relates to HeLa. Put plainly: Cytotoxicity against human HeLa cells after 24 hrs by MTT assay. Format: cell-based. The procedure, abridged: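 HeLa cells were kept in DMEM with 10% FBS, penicillin and streptomycin at 37 °C and 5% CO2. Cells were seeded, and after 48 h compound was added at 4, 20 or 100 µM for 24 h. After PBS washes, cells got MTT at 0.5 mg/mL final for 4 h at 37 °C. Formazan was dissolved in isopropanol/HCl and read at 570 nm after blank subtraction. Survival is % of control, with ≥3 repeats of four samples each.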
For orientation: Tetrazolium assays rely on reduction of a dye to a coloured formazan, in cell work by metabolically active cells.

Data set [1] is described as follows: Selectivity index, ratio of IC50 for human HeLa cells to IC50 for Trypanosoma cruzi Tulahuen 2 epimastigotes. It counts as toxicity, cell-based. The note with it: HeLa cells versus Trypanosoma cruzi Tulahuen 2 epimastigotes, read-out: Ratio IC50. Put shortly: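 Selectivity index is the HeLa IC50 divided by the IC50 against T. cruzi Tulahuen 2 epimastigotes (5-day growth assay).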

The subject of another data set is DNA. The data set can be described thus: Binding affinity to calf thymus DNA at a DNA-drug molar ratio of 5:1 after 24 hrs by UV spectroscopy. The note with it: Bos taurus. It counts as nucleic-acid assay. Put shortly: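 Calf thymus DNA was prepared in 10 mM Tris–HCl pH 7.4. Compound (2 × 10⁻⁵ M, from an ethanol stock diluted with water) was mixed 1:1 by volume with the DNA solution at a 5:1 DNA-drug ratio. The mixture was rotated slowly for 24 h. UV absorbance area at maximal absorbance was compared (a24/a0), where 1 means no affinity and 0 means fully bound.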

The subject of the next data set is Plasmodium falciparum. The data set can be described thus: Antiparasitic activity against Plasmodium falciparum K1. Format: functional, organism-based.
A further data set has as its system Leishmania infantum. The data set can be described thus: Antiparasitic activity against Leishmania infantum. It counts as functional, organism-based.
Data set [2] concerns Trypanosoma brucei rhodesiense. The data set can be described thus: Antiparasitic activity against Trypanosoma brucei rhodesiense. Format: functional, organism-based.
The test system of a further data set is L6. The data set can be described thus: Cytotoxicity against rat L6 cells. It counts as cell-based.
A further data set concerns Leishmania donovani. The data set can be described thus: Antiparasitic activity against Leishmania donovani. It counts as functional, organism-based.
For data set [3], the system named is Onchocerca gutturosa. The data set can be described thus: Antiparasitic activity against Onchocerca gutturosa assessed as reduction in motility after 120 hrs. Format: functional. Set-up: scale not given: the % may be the effect or the level left.
Data set [4] concerns Onchocerca gutturosa. The data set can be described thus: Antiparasitic activity against Onchocerca gutturosa assessed as inhibition of MTT formazan formation. Format: functional. Details: scale not given: the % may be the effect or the level left.

In brackets after ≈: the same amount, converted by molar mass. Activity calls are given as the source filed them. No cut-off for these calls is given here.

One may read the IC50 as the midpoint of a concentration-inhibition curve.

For the molecule `Cc1ccc(NC(=S)c2c3n(c(=O)c4ccccc24)CCN3)cc1`, the concentration for half-maximal inhibition (IC50) with Trypanosoma cruzi was 1 µM; in the data set with HeLa, above 100 µM. Besides, in [1], the selectivity ratio was above 100. In the data set with DNA, the Activity amounted to 0.8.
On to `O=c1c2ccccc2c(C(=S)Nc2ccccc2)c2[nH]c3ccccc3n12`, for which the concentration for half-maximal inhibition (IC50) in the data set with Trypanosoma cruzi is 6.4 µM; in the data set on HeLa it was 98 µM; in the data set on Plasmodium falciparum it was above 19.5 µg/mL; in the data set on Leishmania infantum, above 19.5 µg/mL; in [2], above 22.7 µg/mL; in the data set on L6 it was above 22.8 µg/mL. For the same molecule, in data set [1], the selectivity ratio came out at 15. In addition, the outcome with Leishmania donovani was inactive. Moreover, in the data set with DNA, the Activity came out at 0.8.
Turning to `CN1CCN(C(=S)Nc2ccc(Nc3ccc([N+](=O)[O-])cc3)cc2)CC1` [AMOCARZINE], the Activity is on record as 85.71% in the data set on Onchocerca gutturosa [3] and 48.57% in the data set on Onchocerca gutturosa [4].
Regarding `CC(=O)N1CCn2c1c(C(=S)Nc1ccccc1)c1ccccc1c2=O`, the IC50 with Trypanosoma cruzi is 43 µM. Further, in the data set with DNA, the Activity is 0.8.
With `CC1CS(=O)(=O)CCN1/N=C/c1ccc([N+](=O)[O-])o1` (stereo not given) [NIFURTIMOX], the IC50 in the data set with HeLa stood at 12 µM. Besides, the selectivity ratio in data set [1] turned out to be 1.5.
As for `O=c1c2ccccc2c(C(=S)Nc2ccccc2)c2n1CCN2`, the IC50 with Trypanosoma cruzi was 3 µM; with HeLa, above 100 µM. The selectivity ratio in data set [1] is above 33. Further, in the data set on DNA, the Activity is 0.8.
For the molecule `O=C(Nc1ccccc1)c1c2n(c(=O)c3ccccc13)CCN2`, the half-maximal inhibitory concentration (IC50) with Trypanosoma cruzi is 30 µM; in the data set on HeLa it was above 100 µM; in the data set with Plasmodium falciparum, above 19.5 µg/mL; with Leishmania infantum it was above 19.5 µg/mL; in data set [2] it was above 19.5 µg/mL; in the data set on L6, above 19.6 µg/mL. Moreover, the result in the data set with Leishmania donovani was inactive. Moreover, the Activity in the data set with DNA came to 0.8.
Take `O=c1c2ccccc2cc2[nH]c3ccccc3n12`: the IC50 was above 25 µM with Trypanosoma cruzi and above 100 µM in the data set on HeLa. For the same molecule, the Activity with DNA came out at 0.85.
In the case of `O=c1c2ccccc2c(C(=S)Nc2ccc(Cl)cc2)c2n1CCN2`, the concentration for half-maximal inhibition (IC50) in the data set on Trypanosoma cruzi was 0.5 µM; with HeLa it was above 90 µM; in the data set with Plasmodium falciparum it was above 22.7 µg/mL; in the data set with Leishmania infantum, above 22.7 µg/mL; in data set [2], above 22.7 µg/mL; with L6, above 22.8 µg/mL. The selectivity ratio in data set [1] is above 180. Also, the result with Leishmania donovani was inactive. In addition, in the data set with DNA, the Activity worked out at 0.8.
Consider `O=c1c2ccccc2cc2n1CCN2`, for which the IC50 with Trypanosoma cruzi was above 25 µM; in the data set with HeLa, above 100 µM; in the data set with Plasmodium falciparum, above 10 µg/mL; with Leishmania infantum, above 20.7 µg/mL; in data set [2] it was 1.2 µg/mL (≈ 6.44 µM); in the data set with L6 it was above 100 µg/mL. For the same molecule, in the data set with Leishmania donovani, the result was inactive. Also, the Activity in the data set with Onchocerca gutturosa [3] was 14.29%; with Onchocerca gutturosa [4], 0%; in the data set with DNA, 0.8.
For the molecule `O=c1c2ccccc2c(C(=S)Nc2ccccn2)c2n1CCN2`, the values for the IC50 in the data set on Trypanosoma cruzi and with HeLa were 30 µM and above 100 µM, respectively. The Activity in the data set on DNA turned out to be 0.8.
Consider `COc1ccc(NC(=S)c2c3n(c(=O)c4ccccc24)CCN3)cc1`, for which the concentration for half-maximal inhibition (IC50) in the data set on Trypanosoma cruzi was found to be 12.3 µM; in the data set with HeLa it was 22 µM. Further, the selectivity ratio in data set [1] was determined as 1.7. Besides, in the data set on DNA, the Activity is 0.8.
Regarding `O=c1c2ccccc2c(C(=S)NCc2ccc(Cl)cc2)c2n1CCN2`, the half-inhibitory concentration (IC50) is 35 µM in the data set with Trypanosoma cruzi and above 90 µM in the data set on HeLa. In addition, in the data set on DNA, the Activity was 0.8.
As to `O=c1c2ccccc2c(C(=S)Nc2cccc3ccccc23)c2n1CCN2`, 25 µM corresponded to half-maximal inhibition in the data set on Trypanosoma cruzi (IC50). The Activity in the data set on DNA is 0.8.
On to `Cc1ccc(C(=O)Nc2ccc(S(=O)(=O)O)c3cc(S(=O)(=O)O)cc(S(=O)(=O)O)c23)cc1NC(=O)c1cccc(NC(=O)Nc2cccc(C(=O)Nc3cc(C(=O)Nc4ccc(S(=O)(=O)O)c5cc(S(=O)(=O)O)cc(S(=O)(=O)O)c45)ccc3C)c2)c1` [SURAMIN], for which the IC50 in data set [2] turned out to be 0.13 µg/mL (≈ 0.1 µM).
`Cc1cccc(NC(=S)c2c3n(c(=O)c4ccccc24)CCN3)c1`: the half-maximal inhibitory concentration (IC50) in the data set with Trypanosoma cruzi is 20 µM; in the data set with HeLa, above 52.5 µM. For the same molecule, the Activity in the data set on DNA came to 0.8.
`CC/C(=C(\c1ccccc1)c1ccc(OCCN(C)C)cc1)c1ccccc1` [TAMOXIFEN] gave a concentration for half-maximal inhibition (IC50) in the data set on L6 of 4.9 µg/mL (≈ 13.2 µM).

The values above are taken from ChEMBL document CHEMBL1152725, “New potent imidazoisoquinolinone derivatives as anti-Trypanosoma cruzi agents: biological evaluation and structure-activity relationships” (Bioorg Med Chem, 2009).
